In ChEMBL document CHEMBL4265950, “Discovery of furyl/thienyl β-carboline derivatives as potent and selective PDE5 inhibitors with excellent vasorelaxant effect” (Eur J Med Chem, 2018):
pEC50, pIC50, pKi: −log10 of the molar value. Blank lines part the entries; values can stand above or below the compound they belong to.

Legend:
[1] = target: T1, cGMP-specific 3',5'-cyclic phosphodiesterase (Homo sapiens, UniProt O76074); test: Inhibition of full length recombinant human N-terminal GST-tagged PDE5A1 expressed in baculovirus infected sf9 cells using FAM-cyclic-3',5-GMP as substrate after 1 hr by fluorescence polarization assay
[2] = target: T1, cGMP-specific 3',5'-cyclic phosphodiesterase; test: Inhibition of full length recombinant human N-terminal GST-tagged PDE5A1 expressed in baculovirus infected sf9 cells at 100 nM using FAM-cyclic-3',5-GMP as substrate after 1 hr by fluorescence polarization assay relative to control
In short: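 Single-point test at 100 nM, reported as percent inhibition. Human PDE5 at 15 ng/mL with 100 nM FAM-cGMP in MOPS pH 7.5 buffer (MgCl2, EDTA, BSA, DTT), 1% DMSO final, 60 min at 25 °C. Binding agent added for 1 h, then fluorescence polarization read at […] nm.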

[3] = target: Dual specificity calcium/calmodulin-dependent 3',5'-cyclic nucleotide phosphodiesterase 1A (Homo sapiens, UniProt P54750); test: Inhibition of full length recombinant human N-terminal GST-tagged PDE1A expressed in baculovirus infected sf9 cells using FAM-cyclic-3',5-AMP as substrate after 1 hr by fluorescence polarization assay
In short: (§1)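 Fluorescence polarization assay run at 25 °C for 60 min in 40 mM MOPS pH 7.5, 0.5 mM EDTA, 15 mM MgCl2, 0.15 mg/mL BSA, 1 mM DTT, 0.05% ProClin 200. Contained 15 ng/mL PDE isoform and 100 nM FAM-cGMP or FAM-cAMP according to isoform, with 1% DMSO final. Binding agent added for 1 h at 25 °C; read at […] nm. IC50 from normalized nonlinear dose-response fit.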

[4] = target: cGMP-dependent 3',5'-cyclic phosphodiesterase (Homo sapiens, UniProt O00408); test: Inhibition of recombinant human N-terminal FLAG-tagged PDE2A (2 to 941 residues) expressed in baculovirus infected sf9 cells using FAM-cyclic-3',5-AMP as substrate after 1 hr by fluorescence polarization assay; in short: as §1
[5] = target: cGMP-inhibited 3',5'-cyclic phosphodiesterase 3B (Homo sapiens, UniProt Q13370); test: Inhibition of recombinant human N-terminal GST-tagged PDE3B (592 to end residues) expressed in baculovirus infected sf9 cells using FAM-cyclic-3',5-AMP as substrate after 1 hr by fluorescence polarization assay; in short: as §1
[6] = target: 3',5'-cyclic-AMP phosphodiesterase 4A (Homo sapiens, UniProt P27815); test: Inhibition of full length recombinant human N-terminal GST-tagged PDE4A1A expressed in baculovirus infected sf9 cells using FAM-cyclic-3',5-AMP as substrate after 1 hr by fluorescence polarization assay
[7] = target: Cone cGMP-specific 3',5'-cyclic phosphodiesterase subunit alpha' (Homo sapiens, UniProt P51160); test: Inhibition of full length recombinant human N-terminal GST-tagged PDE6C expressed in baculovirus infected sf9 cells using […] as substrate after 1 hr by fluorescence polarization assay
[8] = species on record: Homo sapiens; test: Selectivity index, ratio of IC50 for inhibition of full length recombinant human N-terminal GST-tagged PDE6C expressed in baculovirus infected sf9 cells to IC50 for inhibition of full length recombinant human N-terminal GST-tagged PDE5A1 expressed in baculovirus infected sf9 cells
[9] = target: Dual 3',5'-cyclic-AMP and -GMP phosphodiesterase 11A (Homo sapiens, UniProt Q9HCR9); test: Inhibition of full length recombinant human N-terminal GST-tagged PDE11A4 expressed in baculovirus infected sf9 cells using FAM-cyclic-3',5-AMP as substrate after 1 hr by fluorescence polarization assay
[10] = species on record: Homo sapiens; test: Selectivity index, ratio of IC50 for inhibition of full length recombinant human N-terminal GST-tagged PDE11A4 expressed in baculovirus infected sf9 cells to IC50 for inhibition of full length recombinant human N-terminal GST-tagged PDE5A1 expressed in baculovirus infected sf9 cells
[11] = target: cGMP-specific 3',5'-cyclic phosphodiesterase (Rattus norvegicus) (UniProt O54735); test: (§2) Inhibition of PDE5 in Wistar rat mesentric arteries assessed as inhibition of phenylephrine-induced contraction by measuring increase in acetylcholine-induced vasorelaxation by pressure myographic method
In short: (§3)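 Third-order rat mesenteric arteries (110–150 µm), 3–4 mm unbranched segments, cannulated in PSS (pH 7.4, 95% O2/5% CO2). Equilibrated 35 min while pressure was stepped 10→60 mmHg. Checked with 120 mM KCl and acetylcholine, then constricted with 20 µM phenylephrine (norepinephrine in text) and given compounds cumulatively. Ca²⁺-free PSS set maximal dilation. Outer diameter recorded as % relaxation; EC50 from normalized nonlinear fit.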

[12] = target: cGMP-specific 3',5'-cyclic phosphodiesterase (Rattus norvegicus, UniProt O54735); test: as §2; in short: as §3
[13] = Stability of the compound in PDE5 enzyme assay condition at 100 uM by HPLC analysis; assay type: ADME
[14] = target: T1, cGMP-specific 3',5'-cyclic phosphodiesterase; test: Inhibition of PDE5 (unknown origin)

Chain of 3',5'-cyclic-AMP phosphodiesterase 4A (P27815 whole entry): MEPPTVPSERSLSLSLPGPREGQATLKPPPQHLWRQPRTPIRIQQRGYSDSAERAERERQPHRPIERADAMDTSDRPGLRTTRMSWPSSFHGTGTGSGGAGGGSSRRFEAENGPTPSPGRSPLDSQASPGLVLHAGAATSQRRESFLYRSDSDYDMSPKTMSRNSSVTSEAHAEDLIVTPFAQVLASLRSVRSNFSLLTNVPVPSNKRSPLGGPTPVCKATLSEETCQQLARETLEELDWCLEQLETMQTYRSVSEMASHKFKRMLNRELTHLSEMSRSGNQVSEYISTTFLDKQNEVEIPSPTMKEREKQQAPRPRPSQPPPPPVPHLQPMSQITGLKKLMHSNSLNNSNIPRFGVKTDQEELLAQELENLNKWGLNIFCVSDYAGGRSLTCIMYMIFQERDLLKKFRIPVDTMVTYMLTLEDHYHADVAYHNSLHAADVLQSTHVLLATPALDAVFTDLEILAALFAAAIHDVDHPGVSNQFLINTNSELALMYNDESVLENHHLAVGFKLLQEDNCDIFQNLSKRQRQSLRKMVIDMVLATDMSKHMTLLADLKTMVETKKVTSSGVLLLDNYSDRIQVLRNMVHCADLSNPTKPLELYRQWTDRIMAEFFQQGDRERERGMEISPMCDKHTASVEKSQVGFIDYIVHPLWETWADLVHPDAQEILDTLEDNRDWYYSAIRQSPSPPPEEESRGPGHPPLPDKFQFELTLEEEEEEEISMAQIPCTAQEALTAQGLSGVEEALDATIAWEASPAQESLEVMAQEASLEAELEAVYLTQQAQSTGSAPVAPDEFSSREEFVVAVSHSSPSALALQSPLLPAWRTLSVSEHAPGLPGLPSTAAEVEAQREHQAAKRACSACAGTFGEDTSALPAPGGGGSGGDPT
Chain of Dual 3',5'-cyclic-AMP and -GMP phosphodiesterase 11A (Q9HCR9 whole entry): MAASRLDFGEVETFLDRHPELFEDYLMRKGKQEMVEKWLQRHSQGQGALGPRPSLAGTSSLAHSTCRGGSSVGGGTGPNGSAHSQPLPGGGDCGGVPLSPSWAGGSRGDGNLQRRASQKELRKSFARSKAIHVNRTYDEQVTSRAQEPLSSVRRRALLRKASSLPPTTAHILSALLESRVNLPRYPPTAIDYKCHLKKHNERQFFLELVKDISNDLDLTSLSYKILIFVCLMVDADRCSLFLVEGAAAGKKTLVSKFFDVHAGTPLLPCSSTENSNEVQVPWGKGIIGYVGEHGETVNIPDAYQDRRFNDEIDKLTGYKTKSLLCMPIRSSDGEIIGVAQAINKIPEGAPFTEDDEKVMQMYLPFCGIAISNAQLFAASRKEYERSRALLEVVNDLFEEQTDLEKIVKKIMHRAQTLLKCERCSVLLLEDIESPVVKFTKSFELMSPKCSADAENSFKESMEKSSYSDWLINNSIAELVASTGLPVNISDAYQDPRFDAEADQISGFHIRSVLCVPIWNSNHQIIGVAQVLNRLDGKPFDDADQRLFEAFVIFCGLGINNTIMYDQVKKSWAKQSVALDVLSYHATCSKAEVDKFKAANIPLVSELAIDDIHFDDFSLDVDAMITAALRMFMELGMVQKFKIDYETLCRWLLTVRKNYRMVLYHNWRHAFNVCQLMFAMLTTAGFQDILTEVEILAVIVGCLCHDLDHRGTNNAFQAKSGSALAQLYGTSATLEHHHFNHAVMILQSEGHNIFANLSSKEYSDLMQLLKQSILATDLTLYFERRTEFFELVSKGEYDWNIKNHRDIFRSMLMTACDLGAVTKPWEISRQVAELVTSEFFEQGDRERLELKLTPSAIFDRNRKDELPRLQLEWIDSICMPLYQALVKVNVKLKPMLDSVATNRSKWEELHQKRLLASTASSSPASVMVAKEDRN
Chain of cGMP-dependent 3',5'-cyclic phosphodiesterase (O00408 whole entry, the tested form may be a part): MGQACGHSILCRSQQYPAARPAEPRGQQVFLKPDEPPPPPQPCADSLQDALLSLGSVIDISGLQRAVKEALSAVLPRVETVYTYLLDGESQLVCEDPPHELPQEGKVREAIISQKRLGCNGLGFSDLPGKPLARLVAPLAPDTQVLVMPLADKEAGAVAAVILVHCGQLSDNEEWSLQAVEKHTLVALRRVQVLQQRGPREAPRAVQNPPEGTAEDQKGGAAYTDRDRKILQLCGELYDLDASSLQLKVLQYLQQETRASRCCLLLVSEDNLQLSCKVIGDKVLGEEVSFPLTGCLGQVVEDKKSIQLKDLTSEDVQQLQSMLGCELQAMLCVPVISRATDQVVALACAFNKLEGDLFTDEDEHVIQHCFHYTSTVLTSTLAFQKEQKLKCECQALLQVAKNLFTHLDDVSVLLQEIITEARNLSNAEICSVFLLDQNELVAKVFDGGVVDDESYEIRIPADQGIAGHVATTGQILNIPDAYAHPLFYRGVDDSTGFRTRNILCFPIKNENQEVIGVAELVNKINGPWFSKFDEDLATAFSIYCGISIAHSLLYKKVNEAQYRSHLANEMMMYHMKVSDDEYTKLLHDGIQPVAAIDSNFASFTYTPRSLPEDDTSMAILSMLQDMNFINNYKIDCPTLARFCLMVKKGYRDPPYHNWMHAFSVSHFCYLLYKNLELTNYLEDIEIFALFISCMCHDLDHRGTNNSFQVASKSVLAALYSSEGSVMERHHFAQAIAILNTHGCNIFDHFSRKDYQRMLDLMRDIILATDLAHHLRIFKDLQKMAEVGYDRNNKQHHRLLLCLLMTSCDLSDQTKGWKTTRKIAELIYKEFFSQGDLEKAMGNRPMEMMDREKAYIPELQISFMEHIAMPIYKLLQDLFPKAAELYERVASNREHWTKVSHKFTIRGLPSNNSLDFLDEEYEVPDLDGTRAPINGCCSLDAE
Chain of Dual specificity calcium/calmodulin-dependent 3',5'-cyclic nucleotide phosphodiesterase 1A (P54750 whole entry, canonical isoform): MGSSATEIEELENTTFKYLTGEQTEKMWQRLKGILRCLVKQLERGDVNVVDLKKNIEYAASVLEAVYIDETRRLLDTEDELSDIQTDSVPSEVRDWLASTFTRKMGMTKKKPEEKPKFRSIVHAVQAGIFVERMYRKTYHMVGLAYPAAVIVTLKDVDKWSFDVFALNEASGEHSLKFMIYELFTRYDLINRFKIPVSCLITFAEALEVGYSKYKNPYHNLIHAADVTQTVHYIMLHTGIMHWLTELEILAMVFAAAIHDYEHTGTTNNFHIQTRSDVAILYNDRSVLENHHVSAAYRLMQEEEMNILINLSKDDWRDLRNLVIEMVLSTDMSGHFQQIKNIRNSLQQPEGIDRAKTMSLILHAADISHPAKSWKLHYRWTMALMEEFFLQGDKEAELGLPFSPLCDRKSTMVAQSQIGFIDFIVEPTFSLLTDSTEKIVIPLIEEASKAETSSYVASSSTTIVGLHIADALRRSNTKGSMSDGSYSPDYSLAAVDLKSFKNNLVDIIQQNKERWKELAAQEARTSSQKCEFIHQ
Chain of cGMP-inhibited 3',5'-cyclic phosphodiesterase 3B (Q13370 whole entry): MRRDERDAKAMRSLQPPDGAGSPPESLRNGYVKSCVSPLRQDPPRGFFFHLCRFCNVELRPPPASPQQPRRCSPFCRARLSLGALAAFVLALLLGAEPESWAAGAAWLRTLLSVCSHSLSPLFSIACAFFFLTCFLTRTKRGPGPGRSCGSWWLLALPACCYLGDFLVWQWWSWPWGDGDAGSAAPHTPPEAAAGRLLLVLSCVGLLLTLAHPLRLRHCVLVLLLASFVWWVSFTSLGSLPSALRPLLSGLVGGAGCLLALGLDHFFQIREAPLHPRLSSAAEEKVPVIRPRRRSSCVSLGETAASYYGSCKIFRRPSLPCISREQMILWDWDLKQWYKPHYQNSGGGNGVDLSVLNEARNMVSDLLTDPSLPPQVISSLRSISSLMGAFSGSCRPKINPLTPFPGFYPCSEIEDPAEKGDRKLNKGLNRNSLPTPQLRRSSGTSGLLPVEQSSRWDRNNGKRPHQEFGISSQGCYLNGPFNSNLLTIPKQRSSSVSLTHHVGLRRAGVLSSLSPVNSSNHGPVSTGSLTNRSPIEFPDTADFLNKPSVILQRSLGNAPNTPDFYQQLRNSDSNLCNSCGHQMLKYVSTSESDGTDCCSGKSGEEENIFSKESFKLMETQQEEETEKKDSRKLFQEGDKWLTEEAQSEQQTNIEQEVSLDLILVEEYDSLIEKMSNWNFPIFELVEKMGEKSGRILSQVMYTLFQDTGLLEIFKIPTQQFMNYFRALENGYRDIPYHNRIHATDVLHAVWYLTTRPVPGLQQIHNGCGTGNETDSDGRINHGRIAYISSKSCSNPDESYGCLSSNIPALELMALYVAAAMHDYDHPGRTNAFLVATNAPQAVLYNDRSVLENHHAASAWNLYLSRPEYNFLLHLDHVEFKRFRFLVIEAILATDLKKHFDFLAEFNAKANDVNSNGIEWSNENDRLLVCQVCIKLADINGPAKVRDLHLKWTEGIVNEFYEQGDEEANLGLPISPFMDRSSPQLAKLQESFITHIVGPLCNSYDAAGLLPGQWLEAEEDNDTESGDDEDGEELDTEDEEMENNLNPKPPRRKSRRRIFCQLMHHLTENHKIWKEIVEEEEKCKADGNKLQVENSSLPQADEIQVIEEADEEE

SMILES: CCc1ccc([C@@H]2c3[nH]c4ccccc4c3C[C@@H]3C(=O)N(CC)C(=O)N23)o1
- pIC50 [1]: 8.07
- inhibition [2]: 85.8%
- pIC50 [3]: < 4.70
- pIC50 [4]: < 4.70
- pIC50 [5]: < 4.70
- pIC50 [6]: < 5.00
- pIC50 [7]: < 6.00
- Ratio IC50 [8]: > 118
- pIC50 [9]: 7.00
- Ratio IC50 [10]: 12
- percent relaxation [11]: Dose-dependent effect
- pEC50 [12]: 6.65

SMILES: CCc1ccc([C@H]2c3[nH]c4ccccc4c3C[C@@H]3C(=O)N(CC)C(=O)N23)o1
- pIC50 [1]: 7.56
- inhibition [2]: 83.6%
- pIC50 [3]: < 4.70
- pIC50 [4]: < 4.70
- pIC50 [5]: < 4.70
- pIC50 [6]: < 5.00
- pIC50 [7]: 8.00
- Ratio IC50 [8]: 0.4
- pIC50 [9]: 6.10
- Ratio IC50 [10]: 29

SMILES: CN1CC(=O)N2[C@H](c3ccc(Br)s3)c3[nH]c4ccccc4c3C[C@@H]2C1=O
- pIC50 [1]: 8.14
- inhibition [2]: 99.2%
- pIC50 [3]: < 4.70
- pIC50 [4]: < 4.70
- pIC50 [5]: < 4.70
- pIC50 [6]: < 5.00
- pIC50 [7]: 6.87
- Ratio IC50 [8]: 19
- pIC50 [9]: 6.66
- Ratio IC50 [10]: 30
- percent relaxation [11]: Dose-dependent effect
- pEC50 [12]: 7.26

SMILES: CCN1C(=O)[C@@H]2Cc3c([nH]c4ccccc34)[C@@H](c3ccc(Br)s3)N2C1=O
- pIC50 [14]: 6.80

SMILES: CCc1ccc([C@@H]2c3[nH]c4ccccc4c3C[C@H]3C(=O)N(CC)C(=O)N23)s1
- pIC50 [1]: 8.28
- inhibition [2]: 94.1%
- pIC50 [3]: < 4.70
- pIC50 [4]: < 4.70
- pIC50 [5]: < 4.70
- pIC50 [6]: < 5.00
- pIC50 [7]: 7.25
- Ratio IC50 [8]: 11
- pIC50 [9]: < 6.00
- Ratio IC50 [10]: > 190
- Stability [13]: Stable
- percent relaxation [11]: Dose-dependent effect
- pEC50 [12]: 7.24

SMILES: CCCCN1C(=O)[C@H]2Cc3c([nH]c4ccccc34)[C@@H](c3ccc(CC)s3)N2C1=O
- pIC50 [1]: 7.44
- inhibition [2]: 76.2%
- pIC50 [3]: < 4.70
- pIC50 [4]: < 4.70
- pIC50 [5]: < 4.70
- pIC50 [6]: < 5.00
- pIC50 [7]: < 6.00
- Ratio IC50 [8]: > 27
- pIC50 [9]: 6.41
- Ratio IC50 [10]: 10

SMILES: CCN1C(=O)[C@@H]2Cc3c([nH]c4ccccc34)[C@@H](c3sccc3C)N2C1=O
- pIC50 [1]: 7.67
- inhibition [2]: 76.1%
- pIC50 [3]: < 4.70
- pIC50 [4]: < 4.70
- pIC50 [5]: < 4.70
- pIC50 [6]: < 5.00
- pIC50 [7]: 7.89
- Ratio IC50 [8]: 0.6
- pIC50 [9]: 6.81
- Ratio IC50 [10]: 7

SMILES: CCc1ccc([C@@H]2c3[nH]c4ccccc4c3C[C@@H]3C(=O)N(CC)C(=O)N23)s1
- pIC50 [1]: 8.15
- inhibition [2]: 91.4%
- pIC50 [3]: < 4.70
- pIC50 [4]: < 4.70
- pIC50 [5]: < 4.70
- pIC50 [6]: < 5.00
- pIC50 [7]: < 6.00
- Ratio IC50 [8]: > 142
- pIC50 [9]: 6.77
- Ratio IC50 [10]: 24
- percent relaxation [11]: Dose-dependent effect
- pEC50 [12]: 6.99

SMILES: Cc1ccc([C@@H]2c3[nH]c4ccccc4c3C[C@@H]3C(=O)N(C)CC(=O)N23)s1
- pIC50 [1]: 8.06
- inhibition [2]: 96%
- pIC50 [3]: < 4.70
- pIC50 [4]: < 4.70
- pIC50 [5]: < 4.70
- pIC50 [6]: < 5.00
- pIC50 [7]: < 6.00
- Ratio IC50 [8]: > 115
- pIC50 [9]: 6.76
- Ratio IC50 [10]: 20
- percent relaxation [11]: Dose-dependent effect
- pEC50 [12]: 7.15

SMILES: COc1ccc(CN=c2[nH]c(N3CCC[C@H]3CO)ncc2C(=O)NCc2ncccn2)cc1Cl
- pKi [14]: 8.30

SMILES: CCCCCN1C(=O)[C@@H]2Cc3c([nH]c4ccccc34)[C@@H](c3ccc(Br)s3)N2C1=O
- pIC50 [14]: 6.77

SMILES: CCNC(=O)N1[C@H](c2ccc(CC)o2)c2[nH]c3ccccc3c2C[C@@H]1C(=O)OC
- inhibition [2]: 46.1%
- Stability [13]: Stable

SMILES: c1ccc(CNc2ncnc3sc4c(c23)CCCCC4)cc1
- pIC50 [14]: 6.72

Continued, in another order:

- pIC50 [1]: 7.28
- inhibition [2]: 73.3%
- pIC50 [7]: 6.54
- pIC50 [9]: 6.20
- Stability [13]: Stable
SMILES: CCc1ccc(C2c3[nH]c4ccccc4c3C(=O)CN2c2ncc(-c3ccc(OC)c(OC)c3)cn2)o1 (centres undefined)
- Ratio IC50 [8]: 5
- Ratio IC50 [10]: 12

- pIC50 [1]: 6.64
- inhibition [2]: 47.8%
- Stability [13]: Stable
SMILES: CCNC(=O)c1cc2c([nH]c3ccccc32)c(-c2ccc(CC)s2)n1

- pIC50 [1]: 7.98
- inhibition [2]: 85.4%
- pIC50 [3]: < 4.70
- pIC50 [4]: < 4.70
- pIC50 [5]: < 4.70
- pIC50 [6]: < 5.00
- pIC50 [7]: 7.21
- pIC50 [9]: 8.40
- percent relaxation [11]: Dose-dependent effect
- pEC50 [12]: 6.72
SMILES: CCN1C(=O)[C@@H]2Cc3c([nH]c4ccccc34)[C@@H](c3ccc(C)o3)N2C1=O
- Ratio IC50 [8]: 6
- Ratio IC50 [10]: 0.4

- pIC50 [14]: 6.62
SMILES: CC(C)(C)Oc1ccc(Cc2[nH]c(-c3ccco3)c3c(=O)c4ccccc4oc23)cc1

- pIC50 [14]: 7.07
SMILES: CCc1ccc(C2c3[nH]c4ccccc4c3CCN2c2ccc(-c3ccccn3)cn2)s1 (centres undefined)

- inhibition [2]: 25.2%
- Stability [13]: Stable
SMILES: CCc1ccc(C(=O)c2[nH]c3ccccc3c2CCNc2ccc(-c3ccccn3)cn2)s1

- pKi [14]: 8.10
SMILES: COc1ccc(-c2cnc(N3CC(=O)c4c([nH]c5ccccc45)C3c3ccc4c(c3)OCO4)nc2)cc1OC (racemic)
